Experimental data: the RNAGym collection of RNA variant scans (doi:10.1126/science.aae0568)
Fewer inactive variants are shown than the library holds.

B1: tRNA (parent)
chain: GUUCCGUUGGCGUAAUGGUAACGCGUCUCCCUCCUAAGGAGAAGACUGCGGGUUCGAGUCCCGUACGGAACG

Variants of: B1
Assay: yeast fitness relative to wild type (ratio to wild type); higher = fitter; tRNA-Arg(CCU), competitive growth, 37 C, YPD
Summary of the method: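 Gene amplicons from the start population and from each of six end populations were read by 100-nucleotide paired-end sequencing. Those end populations came from pooled Saccharomyces cerevisiae strains carrying tRNA-Arg(CCU) gene variants at the native locus, competed in YPD at 37°C for 24 hours. Fitness relative to wild type was worked out from changes in genotype frequencies. Genotypes needed ≥ 100 starting reads, and estimates < 0.5 were set to 0.5.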

Variant	yeast fitness
GUUCCGUUGGCGUGAUGGUAAGGCGUCUCACUCCUAAGGAGAAGACUGCGGGUUCGAGUCCCGUACGGAACG	0.528
GUUCCGUUGGCGUAAUGGUAACGCGUCUCCCUCCUAAGGAGAAGACUGCAGGUUCAAGUCCCGUACGGAACG	1.04
GUUCUGUUGGCGUACUGGUAACGCGUCUUCCUCCUAAGGAGAAGACUGCGGGUUCGACUCCCGUACGGAACG	≤ 0.5
GUUCCGUUGGCAUAAUGGUAACGGGUCUACCUCCUAAGGAGAAGACAGCGGGUUCGAGUCCAGUACGGAACG	≤ 0.5
GUUCCGUUGGCGUAAUGGUAACGCGUCUCGCUCCUACGGAGAAGACUGCGGGUUCGAGUCCCGUACGGAACG	0.673
GUACCGUUGGCGUAAUGGAAACGCGUCUCCCUCCUAAGGAGAAGACUGCGGGUUCGAGUCCCGUACGCAACG	0.712
GUUCCGUUGGCGUAAUGGAAACCCGUCUCCCUCCUAAGGAGAAGACUGCGGGUUCGAGUCCCGUACGGAACG	0.549
GUUCCGUUGGCGUAAUGGUAACGCGUCUCCCUCCUAAGGAGGAGACUGCGGGUUCGAGUCACGUACAGAACG	≤ 0.5
GUUCCGUUGGCGCAAUGGUAAUGCGUCUCCCUCCUAAGCAGAAGACUGCGGGUUCGAGUCCCGUACGGAACG	0.512
GUUCCGUUGGCGUAAUGCUAACGCGUCGCCCUCCUAAGGAGAAGACUGCGGGUUCGAGUCCCGUACGGAACG	0.727
GUUCAGUUGGCGUAAUGGUAACGCGACUCCCUACUAAGGAGACGACUGCGGGUUCCAGUCCCGUACGGAACG	0.597
GUUCGCUUGGCGUAAUGGUAACGUGUCUCCCUCCUAAGGAGAAGAAUGCGGGUUCGAGUCCCGUACGGAACG	0.559
GUUCCGUUGGCGUAAUGGUAACCCGUCUCCGUCCUAAGGAGAAGACUGCGGGUUCGAGUCCCGUACGGAACG	0.654
GUUCCGUUGGCGUAAUGGUAACGCGUCUCCCUCCUAAGGAGAAGACUGCGGGUUCGAGUCCCGUACGCCACG	0.786
GUUGCGUUGGCGUAAUAGUAACGCGUCUCCCUCCUAAGGAGAAGACUGCGAGUUCGAGUCCCGUAUGGAACG	≤ 0.5
GUUCCAUUGGCGUAAUGGUAACGCGUCUUCCUGCUAAGGAGAAGACUGCGGGUUCGAGUCCCGUACAGAACG	≤ 0.5
GUUCCGUUGGCGUAAUGGAAACGCGUCUCCCUCCUAAGGAGAAGACAGCGGGUUCGACUCCCGUACGGAACG	0.602
GUUCCGUUGGCGUAAUGGUAACGCGUCUCCCCCCUAAGGCGAAGACUCCGGGUUCGAGUCCCGUACGGAACG	≤ 0.5
GCUCCGUUGGCGUAAUGGUAGCGCGUCUCCCUCCUAAGGAGAAGACUGCGGGUUCGAGUCCCGUUCGGAACG	0.665
GUUCCGUUGGCGUAAUGGUAACGCGUCUCAUUCCUGAGGAGAAGACUGCGGGUUUGAGUCCCGUACGGAACG	≤ 0.5
GUCCAGUAGGCGUAAUGGUAACGCAUCUCCCUCCUAAGGAGAAGGCUGCGGGUUCGAGUCCCGUACGGAACG	≤ 0.5
GUUCCGUUGGCGUAAUGAUAACGCGCCUCCCUCCUAAGGCGAAGACUGCGGGUACGAGUCCCGUACGGAACG	≤ 0.5
GUUACGUUGGCGUAAUGGUAACGCGGCUCCCUCCUAAGGAGAAGACUGCGGGUUCGAGUCCCGUAUGGAACG	≤ 0.5
GUUCCGUUGGCGUAAUGGUAACGCGCCUCCCUCCUAAGGAGAAGAGUGCGGGUUCGAGUCCCAUACGGAACG	≤ 0.5
GUUCCGUUGGCGUUAUGGUAACGCGUUUCCCUCCUAAGGAGAAGACUGCGGGUUCGAGUCCCGUACGGAACG	0.594

Variant	yeast fitness
GUUCCGUUGGCGUAAUGGUACCGCGUCUCCGUGCUAAGGAGAAAACUGCGGGUUCGAGUCCCGUAUGGAACG	0.526
GUUCCGUUGGCGUAAUGGUAACGCGUCUCCCUCCUAAGGAGAAGACUGUGGGUUCGAGUCCCGUACAGUACG	≤ 0.5
GUUCCGUUGGCGUAAUGGUAACGCGUCUCCCUCCUAAGGAGAAGAGUGCGGAUUCGAGUCCUGUACGGAACG	0.639
GUUCCGUUGGUGUAAUGGUAACGCGUCUCCCUCCUAAGGAGAAGAUUGCGGGUUCGAGUCCCGUACCGAACG	0.608
GUUCCGUUGGCGUAAUGGUAACGCAUCUCCCUCCUAAGGAGAAGACUACGGGUUCGAGUCCGGUACGGUACG	0.749
GUUCCGUUGGCGUAAUGCUAUCGCGUCUCGCUCCUAAGGAGAAGACUGCGGGUUCGAGUCCCGUACGGCACG	0.555
GAUCCGUUGGCGUAAUGGUAACGCGUCUCCCUCCUAAGGAGAAAAUUGCGGGUUCGAGUCCCGUACGGAACG	0.621
GUUCCGUUGGCGUAAUGGUAACGCGUCUCCCACCUAAGAAGAAGACUGCGGGUACGAGUCCCGUAAGGAACG	≤ 0.5
GUUCCGUUGGCGUAAUGGUAACGCGUCUCCCUCCUAAGGAGAAGACUGCGGGUUGGAGUCCCGUACGGAGCG	0.673
GUUCCGUUGGCGUAAUGGUAACAUGUCUCCCUCCAAAGGAGAAGACUGCGGGUUCGAGUACCGUACGGCACG	0.607
GUUCCGUUGGCGUAAUGGUCACGCGUCUCCCUCCUAGGGAGAAGACUGCGGGUUCCAGUCCCGUAUGGAACG	≤ 0.5
GUUCCGUUGCCGUAAUGGUAAUGCGUCUCGCUCCUAAGGCGAAGACUGCAGGUUCGAGUGCCGUACGGAACG	≤ 0.5
GUUACGUUGGCGUAAUGGUAACGCGUCUCCCUCCUAAAGAGAAGACUGCGGGUUCGAGUCCCGUACGGAACG	0.805
GUUCCGUUGGCGUAAUGGUAGCGCGUCUCCCUCCUAAGCAGAAGAAUGCGGGUUCGAGUCCCGUACGGAACG	0.881
GUUCCGGUGGCGUAAUGGUAACGCGUCUCUCUCCUAAGGAGAAGACUGCGGGUUCGAGUUCCGUACGGCACG	0.576
GUACCGUUGGCGUACUGGUAACGCGUCUCCCUCCUAAGGAGAAGACCGCGGGUUCGAGUCCCGUACGGAACG	≤ 0.5
GUUCCGUUGGCGUAAUGGUAACGCGCCUCCCUCCUAAGGAGCAGACUGCGGGUUCGAGUCCCGUACGGACCG	0.757
GUUCCGUUAGCGUAUUGGUAACGCGUCUGCCUUCUCAGGAGAAGACUGCGGGUUCGAGUCCCGUACAGAACG	≤ 0.5
GUUCCGUUGGCGUAUUGGUAACGCGUCUCCCUCCUAAGGAGAAGACUCCGGGUUCGAGUCCCGUACGGAACG	0.669
GUUCCGUUGGCGUAAUGGUAACGCGUCUCCUUCCUGAGGAGAAGUCUGCGGGUUCGAGUCCCGUACGGAACG	0.593
GUUCCGUUGGCGUAAUGGUAACGCGUCUCCCUCCUAAGGAGAGGACUGCGGGUUCGAGACCCGUACGGAACG	0.797
GUUCCGUUGGCGUAAUGGUAAAGCGCCUCCCUCCUAAGGAGAAGACUGCGGGUUCGAGUCCCGUACGGAACG	0.848
GUUCCGUUGGCGUAAUGGUAACGCGUCUCCCUCCUACGGAGCAGACUGCGGGUUCGAGUCCCGUACGGAACG	0.922
GUUCCGUCGGCGUAACGGUAACGCGUCUCCCUCCUAAGGAGAAGACUGCGGGUUCGAGACCCGUACGGAACG	≤ 0.5
GUUCCGUUCGCGUAAUGGUAACGCGUCUGGCUCCUAAGGAAAAGACUGCGGGUUCGAGUCCCGUACGGAACG	≤ 0.5

Variant	yeast fitness
GUUCCGUUGGCGUAAUGGUAACGCGUCUCCUUCCUAAGGGGAAGACUGCGGGUUCGAGUCCCGUACGGAUCG	0.55
GUUCCGUUGCUGUAAUGGUAACGCGUCUCCCUCCUAAGGAGAAGACUGAGGGUUCGAGUCCCGUCCGGAACG	≤ 0.5
GUUCCGUUGGCGUGAUGGUAACGCGUCUCCCUCCUAAGGAGAAGAGUGCGGGUUCGAGUCCCGUACGGAACG	0.989
GUUCCGUUGGCGUAAUGGUAACGCGUGUUCCUCCUAGGGAGAAGGCUGCGGGUUCGAGUACCGUACGAAACG	≤ 0.5
GUUCCGUUGGCGUAAUGGUAGCGCGUCUCCCUCCUAAGGAGAAGACUGCGUGUUCGAAUCCCGUACGGAACG	0.777
GUUCCGUUGGCCGACUGGUAACGCGUCUCCCUCCUUAGGAGAAGACUGCGGGUUCGAGUCCCGUACGGAACG	≤ 0.5
GUUCCGUUGGCGUAAUGGUAAAGCGUCUCCUUCCUAAGGAGAAGACUGCGGGUUCGAGUCCCGUACGCAACG	0.561
GUUCCGUUGGCGUAAUGGUAUCGCGUCUCCCGCCUAAGGAGAAGACUGCGGGUUCGAGCCCCGUACGAAACG	≤ 0.5
GUUCAGUUGGCGUAAUGGUAACGCGUCUACCUCGUAAGGAGAAGACUGCGGGUUCGAGUCCCGUACGGAACG	≤ 0.5
GUUCCGUUGGCGUAAUGGUAAUGCGUCUCCCUCCUCAGGAGAAGACUGCGGGUUUGAGACCCGUACGGAACG	≤ 0.5
GCUCCGUUGGUGUAAUGGUACCGCGCCUCCCUCCUAAGGAGAAGACUGCGGGUUCGUGUCCCGUACGGAACG	≤ 0.5
GUUCCGUUGGGGUAAUGGUAACGCGUCUCCCUCCUAAGGAGAACACUGCGGGUUCGCGUCCCGUACGGAACG	≤ 0.5
GUUCCGUUGGGGUAAUGGUAACGCGUCUUCCUCCUAAGGAGAAGACCGCGGGUUCGAGUCCCGUAAGGAACG	≤ 0.5
GUUCCGUUGGCGUACUGGUAACGCGUCUGCCUCCUAAGGAGAACUCAGCGGGUUCGAGUCCCGUACGGACCG	≤ 0.5
GUUCCGUUGGCGUAAUGGUAACGCGUCUCCCUGCUAAGGAGAAGACUGCGGGUUCGAGUCUGGUAUGGAACG	≤ 0.5
GUUCCGUUGGCGUAAUGGUAUCGCAUCUCCCUCCUAAGGAGAAGACUGCGGGUUCGAGUUCCGUACGGAACG	≤ 0.5
GUUCCAUUGGCGUAAUGGUAACGCGUCUCCCUCCUAAGGAGAAGACUGGGGGUUCGAGUCUCGUACGGGACG	≤ 0.5
GUUCCGUUGGCGUAAUGGUAACGCGUCUCCCUCCUAAGGAGAAGACUGCGGGUUCGAGUCCUGUACGGGACG	0.918
GUUCCGUGGGCGUAAGGGUAACGCGUCUCCCUCCUAAGGAGAAGACUGCGGGUUCGAGUCCGGUACGGAACG	0.616
GUUCCGUUGGCGUAAUGGUAUCGCGUCUCCCUCCUAAGGAGAAGACUGCGGAUUCGAGUCCCGUACGGAACG	0.566
GUUCCGUUGGCGUAAUGGUAACGCAUCUCCCUCCAUAGGAGAAGACUGCGGGUUCGAGUCUCGUACGGAACG	≤ 0.5
GUUCCGUUGGCGCAAUGGUAACGCGUCUCCCUCCUUAGGAGAAGACUGCGGGUUCGAGUCCGGUGCGGAACG	0.671
GUUCCGUUGGCGUAAUGGUAAGGCGUCUCCCUCCUAGGGAGAAGACUGCGGGUUCGAGUACCGUACGGAGCG	0.501
GUUCCGUUGGCCUAAUGGUAACGCGUCUCCUUCCUAAGGAGAAGACUGCGGGUUCGAGUCCCGUACGGAACG	0.876
GUUCCGUUGGCGUAAUGGUCACGCGUCUCCCUCCUACGGAGAAGACUGCGGGCUCGAGUCCCCUACGGAACG	≤ 0.5
